Assay results as given in the RNAGym collection of RNA variant scans (doi:10.1126/science.aae0568).
Variants at the floor of the assay were thinned out.

B1: tRNA (parent)
chain: GUUCCGUUGGCGUAAUGGUAACGCGUCUCCCUCCUAAGGAGAAGACUGCGGGUUCGAGUCCCGUACGGAACG

Variants of: B1
Experiment: yeast fitness relative to wild type (ratio to wild type); higher = fitter; tRNA-Arg(CCU), competitive growth, 37 C, YPD
Procedure, shortened: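 The tRNA-Arg(CCU) gene variants were made by chemical synthesis with a 3% per-site mutation rate at 69 sites and inserted at the native genomic locus of Saccharomyces cerevisiae. After pooling, the strains were competed in YPD at 37°C for 24 hours in six parallel replicates. Gene amplicons from the start population and each end population were read by 100-nucleotide paired-end sequencing, and Darwinian fitness relative to wild type was taken from genotype frequency changes. Genotypes needed ≥ 100 starting reads, and estimates < 0.5 were set to 0.5.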

First: U35C C49G A70U
Second: C11A U16C U32G C49G C55A
The yeast fitness of the first is higher: 0.563 for the first, 0.546 for the second.

Compared with C34G C61A, C4U C22U C31U A57U is lower in yeast fitness: 0.613 for the first, no more than 0.5 for the second.

U3A C5A C30G G38C C60G and C5U C11U A21G C24G A42U A43C U53G A57C cannot be ordered by yeast fitness: no more than 0.5 for the first, no more than 0.5 for the second.

C27G A40U C55U and G6A C31U C34U G52A cannot be ordered by yeast fitness: no more than 0.5 for the first, no more than 0.5 for the second.

Going from C24G G67A to U3A A40U G56A, the yeast fitness falls from 0.594 to no more than 0.5.

G10C C22G C29A G41A C46U A65C and C4G C5G C11A G38A C49U cannot be ordered by yeast fitness: no more than 0.5 for the first, no more than 0.5 for the second.

First: U3A C27A
Second: A42C C46U
The yeast fitness of the first is lower: 0.86 for the first, 0.969 for the second.

Compared with C24U U32G, C4U G18C A45U G52A A65U is lower in yeast fitness: 0.584 for the first, no more than 0.5 for the second.

C31G C33U A37C A70U and C22U A40G A43U C46G C49G C62U U64C cannot be ordered by yeast fitness: no more than 0.5 for the first, no more than 0.5 for the second.

Compared with U26G C46G A65C, A21U C33U C49A C55U is lower in yeast fitness: 0.563 for the first, no more than 0.5 for the second.

Going from C30A A45G to A14U G38A, the yeast fitness falls from 0.896 to 0.573.

Compared with U13A C24G G25A G39C A40C G51C, A15G C29A A37G is lower in yeast fitness: 0.745 for the first, no more than 0.5 for the second.

Compared with G67A A70C, C5U C31G G56C is lower in yeast fitness: 0.901 for the first, 0.527 for the second.

Going from C5G C22A U26C C33G U35A to U3C A21G, the yeast fitness rises from no more than 0.5 to 0.962.

G6A A14G C46G C62G and U8C C11G G18C C49A A70C cannot be ordered by yeast fitness: no more than 0.5 for the first, no more than 0.5 for the second.

Going from U3G C30A to A20C C27U A45U, the yeast fitness falls from 0.868 to 0.636.

First: A20G U28C A40U
Second: U59C C62U G68U
The yeast fitness of the first is higher: 1.04 for the first, 0.609 for the second.

U8A A45G A65U and C11U A43G A57C cannot be ordered by yeast fitness: no more than 0.5 for the first, no more than 0.5 for the second.

Compared with A15G G38C U64A G68A A69C, G25C A69C is higher in yeast fitness: no more than 0.5 for the first, 1.07 for the second.

C27G C49U C62U A65U and U16C G18U C24U A45C C46G cannot be ordered by yeast fitness: no more than 0.5 for the first, no more than 0.5 for the second.

First: C11A A42C G50C A57C C61G
Second: U13C A43U C60G
The yeast fitness of the first is lower: no more than 0.5 for the first, 0.546 for the second.

Compared with G39C A40U U64G, U7A C34G C62A is higher in yeast fitness: no more than 0.5 for the first, 0.696 for the second.

First: C22G C31A
Second: G12C C27U G39A
The yeast fitness of the first is higher: 0.78 for the first, no more than 0.5 for the second.

Compared with U8C G39A, C27G C34A C60A is lower in yeast fitness: 0.874 for the first, 0.551 for the second.

Going from A21U C46A to U13A G23A U35G U59C, the yeast fitness falls from 0.767 to 0.528.

Going from C5G U19C U35A A43C A65C to G25A A40U C49U C60A G63A, the yeast fitness rises from no more than 0.5 to 0.507.

Going from C24A A70C to G41C C62A G68C, the yeast fitness falls from 0.8 to no more than 0.5.

First: A20G C60A A70U
Second: U3A U7G A14U G25A G41C
The yeast fitness of the first is higher: 0.605 for the first, no more than 0.5 for the second.

U28C C31A G41A G58C C66U and G6C C33G A36C C49A cannot be ordered by yeast fitness: no more than 0.5 for the first, no more than 0.5 for the second.

A20C C31A C60U and G6C C33G G41C G56C G58A G63C A65U cannot be ordered by yeast fitness: no more than 0.5 for the first, no more than 0.5 for the second.

Going from C4A U47A G48C to U32C C46G, the yeast fitness rises from 0.559 to 0.865.

Going from G52C G63A A69G to A15G C27U, the yeast fitness rises from no more than 0.5 to 0.939.

Compared with C49U G68C, C30U C31U A45C C49U U53G is lower in yeast fitness: 0.801 for the first, no more than 0.5 for the second.

Going from U26G G58C to C4U C11G C66A, the yeast fitness falls from 0.696 to no more than 0.5.

Compared with C46G C62G, C5U A20C C22U A36G G52C is lower in yeast fitness: 0.786 for the first, no more than 0.5 for the second.

C4G C11A G17A A20G C27U A43U C49G C60U and G10C A14C G52C cannot be ordered by yeast fitness: no more than 0.5 for the first, no more than 0.5 for the second.

First: U8G A21G
Second: U26C A69U
The yeast fitness of the first is lower: 0.582 for the first, 0.906 for the second.

U7C C11U C22A C29G C33U and U8C C22A A36C G63C cannot be ordered by yeast fitness: no more than 0.5 for the first, no more than 0.5 for the second.

First: G6A C11A U54G
Second: G9A A45C U53A G63C
The yeast fitness of the first is higher: 0.563 for the first, no more than 0.5 for the second.

Going from C27U A36C G68C to C4U U7A C30G C34G A40C C66A A69C, the yeast fitness falls from 0.602 to 0.559.

C31U G38A A40C G68C A70U and U19A A21G C27U C33U G56A cannot be ordered by yeast fitness: no more than 0.5 for the first, no more than 0.5 for the second.

Going from U16A C27U C49U to U3A C11U A37U G41A G52C A57C, the yeast fitness falls from 0.61 to no more than 0.5.
